Measurements taken from article PMC10810238 (Arabian journal of chemistry, 2023).
“And” between values parts separate entries of the source, which are not always exact repeats. Equal values may be shown once. Read-outs that look alike come from different tables or passages of the source. One block for each compound: values may come before it.

Key:
[1] = tested on: Plasmodium berghei NK 65 strain; test: Mean Survival Time; assay type: in vivo, Plasmodium berghei in Swiss albino mice
Procedure, shortened: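 Peters' 4-day suppressive design: male and female Swiss albino mice (14–31 g) were inoculated with P. berghei NK 65 and randomised into five groups. Test compound in vehicle (100, 200 or 400 mg/kg) was given orally once daily on days 0–4, first dose 2 h after inoculation. Chloroquine at 100 mg/kg was the positive control and vehicle alone the negative control. Mortality was recorded for 30 days from inoculation.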

[2] = tested on: P. falciparum NF54 strain; test: In vitro antiplasmodial screening, 3H-hypoxanthine incorporation assay; assay type: cell-based, Plasmodium falciparum; settings: for Selectivity Index: L6 IC50 / Pf IC50
Procedure, shortened: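 P. falciparum NF54 erythrocytic stages were grown in human A+ red cells (2.5% haematocrit, 0.3% parasitaemia) in hypoxanthine-free RPMI 1640 with HEPES, NaHCO₃, neomycin and Albumax. Test compound was stocked in DMSO at 10 mg/ml and diluted in medium to […]. Plates ran 48 h at 37 °C under 4% CO₂/3% O₂/93% N₂, then 0.5 µCi ³H-hypoxanthine was added for 24 h. Cells were harvested for scintillation counting. IC50 came from sigmoidal curves by linear regression, with chloroquine as standard.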

[3] = tested on: Plasmodium berghei NK 65 strain; test: Peter's four-day suppressive test; assay type: in vivo, Plasmodium berghei in Swiss albino mice; settings: for % Parasitemia: mean ± SEM
[4] = In vitro cytotoxicity with L-6 cells; assay type: cell-based; settings: rat, L-6 cells (rat skeletal myoblasts)
In vivo acute toxicity = test: In vivo acute toxicity; parameters: species or system Swiss albino mice
Procedure, shortened: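 Male and female Swiss albino mice, 6–8 weeks old, were dosed per OECD guidance. Each group got one oral dose of test compound (100, 200, 400, 2000 or 5000 mg/kg) in 10% DMSO/10% Tween 80/80% water; a vehicle group served as control. Intoxication signs and mortality were watched for the first 30 min, then over 14 d. Mice were weighed on the first and final day (final day 14 d for the three lower doses, 7 d for the two higher). LD50 was the geometric mean of the least lethal dose and the highest non-lethal dose (Lorke). Kidney and liver were examined by histology, with paired t-test statistics.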

[5] = tested on: P. falciparum NF 54 strain; settings: ref Miglianico et al., 2023; cited from earlier work
[6] = 100 mg/kg oral daily Days 0-4, monitored 30 days, (+) = animals survived
[7] = Plasmodium falciparum, NF54, read-out: Antiplasmodial (Pf) IC50, NF54 strain, erythrocytic stages
[8] = 100 mg/kg oral daily Days 0-4, Day 4 blood
[9] = read-out: Antiplasmodial (Pf) IC50, NF54 strain, erythrocytic stages

SMILES: CCN(CC)CCCC(C)Nc1ccnc2cc(Cl)ccc12 (stereo not shown) [Chloroquine, chloroquine, reference compound]
- MST [1, 6]: 30 (+) days
- Selectivity Index [2]: 33069.00
- IC50 [2, 7]: 2 nM
- % Suppression ± SEM ([3]; 100 mg/kg oral daily Days 0-4): 81.71 ± 1.82%
- % Parasitemia [3, 8]: 2.4 ± 0.08%
- % Suppression ± SEM ([3]; 100 mg/kg oral daily Days 0-4, listed as standard drug): 81.71%
- IC50 at 72 h [4]: 66100 nM

- IC50 [2, 7]: 405 nM
SMILES: N=C(NO)c1ccc(C(=O)NO)cc1 [Compound 1c, N-Hydroxy-4-(N-hydroxycarbamimidoyl)benzamide]
- Selectivity Index [2]: 27.04
- IC50 at 72 h [4]: 11000 nM

- IC50 [2, 7]: < 200 nM
- IC50 [2, 9]: 199 nM
SMILES: Cl.N=C(N)c1ccc(C(=O)NO)cc1 [Compound 1d, 4-Carbamimidoyl-N-hydroxybenzamide Hydrochloride]
- Selectivity Index [2]: 98.72
- IC50 at 72 h [4]: 19600 nM

- IC50 [2, 7]: 2400 nM
SMILES: N=C(NO)c1ccc(NC(=S)NOCc2ccccc2)cc1 [Compound 2b, 4-(3-(Benzyloxy)thioureido)-N-hydroxybenzimidamide]
- Selectivity Index [2]: 7.59
- IC50 at 72 h [4]: 18200 nM

SMILES: Nc1ccc(C(=O)NO)cc1 [Compound 3b, 4-Aminobenzenecarbohydroxamic acid]
- Mortality D0 (In vivo acute toxicity; 100 mg/kg bdw oral, 4 mice): 0
- Mortality D1 (In vivo acute toxicity; 100 mg/kg bdw oral, 4 mice): 0
- Mortality D5 (In vivo acute toxicity; 100 mg/kg bdw oral, 4 mice): 1
- Mortality D7 (In vivo acute toxicity; 100 mg/kg bdw oral, 4 mice): 0
- Mortality D14 (In vivo acute toxicity; 100 mg/kg bdw oral, 4 mice): 0
- Liver histology (In vivo acute toxicity; 100 mg/kg, 200 mg/kg and 400 mg/kg, mice): mild to moderate vacuolar degeneration of hepatocytes
- Kidney histology (In vivo acute toxicity; 100 mg/kg, mice): Kidney tubular degeneration
- % Mortality (In vivo acute toxicity; 200 mg/kg bdw oral, 4 mice): 0%
- Mortality D0 (In vivo acute toxicity; 200 mg/kg bdw oral, 4 mice): 0
- Mortality D1 (In vivo acute toxicity; 200 mg/kg bdw oral, 4 mice): 0
- Mortality D5 (In vivo acute toxicity; 200 mg/kg bdw oral, 4 mice): 0
- Mortality D7 (In vivo acute toxicity; 200 mg/kg bdw oral, 4 mice): 0
- Mortality D14 (In vivo acute toxicity; 200 mg/kg bdw oral, 4 mice): 0
- Mortality D0 (In vivo acute toxicity; 400 mg/kg bdw oral, 4 mice): 0
- Mortality D1 (In vivo acute toxicity; 400 mg/kg bdw oral, 4 mice): 1
- Mortality D5 (In vivo acute toxicity; 400 mg/kg bdw oral, 4 mice): 0
- Mortality D7 (In vivo acute toxicity; 400 mg/kg bdw oral, 4 mice): 0
- Mortality D14 (In vivo acute toxicity; 400 mg/kg bdw oral, 4 mice): 0
- Kidney histology (In vivo acute toxicity; 400 mg/kg, mice): Severe congestion and edema
- % Mortality (In vivo acute toxicity; 2,000 mg/kg bdw oral, 4 mice): 0%
- Mortality D0 (In vivo acute toxicity; 2,000 mg/kg bdw oral, 4 mice): 0
- Mortality D1 (In vivo acute toxicity; 2,000 mg/kg bdw oral, 4 mice): 0
- Mortality D5 (In vivo acute toxicity; 2,000 mg/kg bdw oral, 4 mice): 0
- Mortality D7 (In vivo acute toxicity; 2,000 mg/kg bdw oral, 4 mice): 0
- Mortality D14 (In vivo acute toxicity; 2,000 mg/kg bdw oral, 4 mice): 0
- Kidney histology (In vivo acute toxicity; 2000 mg/kg, mice): no lesions
- % Mortality (In vivo acute toxicity; 5,000 mg/kg bdw oral, 1 mouse): 0%
- Mortality D0 (In vivo acute toxicity; 5,000 mg/kg bdw oral, 1 mouse): 0
- Mortality D1 (In vivo acute toxicity; 5,000 mg/kg bdw oral, 1 mouse): 0
- Mortality D5 (In vivo acute toxicity; 5,000 mg/kg bdw oral, 1 mouse): 0
- Mortality D7 (In vivo acute toxicity; 5,000 mg/kg bdw oral, 1 mouse): 0
- Mortality D14 (In vivo acute toxicity; 5,000 mg/kg bdw oral, 1 mouse): 0
- Toxicity at the highest concentration limit (In vivo acute toxicity; 5000 mg/kg, single oral dose, mice): no toxicity
- Body weight change (In vivo acute toxicity; with increase in concentration of compound, acute toxicity study, mice): gained additional weight
- MST [1, 6]: 24 days
- MST ([1]; 200 mg/kg oral daily Days 0-4, monitored 30 days): 29.5 days
- MST ([1]; 400 mg/kg oral daily Days 0-4, monitored 30 days, (+) = animals survived): 30 (+) days
- Selectivity Index [2]: 44.92
- IC50 [2, 7]: < 200 nM
- IC50 [2, 9]: 147 nM
- % Suppression ± SEM ([3]; 100 mg/kg oral daily Days 0-4): 51.99 ± 10.38%
- % Parasitemia [3, 8]: 6.25 ± 0.95%
- % Suppression ± SEM ([3]; 200 mg/kg oral daily Days 0-4): 78.55 ± 13.35%
- % Parasitemia ([3]; 200 mg/kg oral daily Days 0-4, Day 4 blood): 2.95 ± 1.95%
- % Suppression ± SEM ([3]; 400 mg/kg oral daily Days 0-4): 80.53% and 80.53 ± 3.26%
- % Parasitemia ([3]; 400 mg/kg oral daily Days 0-4, Day 4 blood): 2.6 ± 0.6%
- IC50 at 72 h [4]: 6600 nM

SMILES: COc1cc([C@@H]2c3cc4c(cc3[C@H](O)[C@H]3COC(=O)[C@H]23)OCO4)cc(OC)c1OC [Podophyllotoxin, reference compound]
- IC50 at 72 h [4]: 2 nM

SMILES: CCc1nc(N)nc(N)c1-c1ccc(Cl)cc1 [Pyrimethamine]
- IC50 [5]: 17 nM

SMILES: CC1(C)N=C(N)N=C(N)N1c1ccc(Cl)cc1 [cycloguanil]
- IC50 [5]: 4.5 nM
